Reference: publication PMC6072051 (MedChemComm, 2017)

Tests used:
[1] = molecular target: T1, M. tuberculosis ICL1 (Mycobacterium tuberculosis, UniProt P9WKK7); test: 1H NMR assay of ICL1-catalysed turnover of DL-isocitrate; assay type: biochemical; conditions: for single concentration inhibition of ICL1: 100 μM inhibitor, 190 nM ICL1, 1 mM DL-isocitrate, 5 mM MgCl2
T1 sequence (P9WKK7 1-428): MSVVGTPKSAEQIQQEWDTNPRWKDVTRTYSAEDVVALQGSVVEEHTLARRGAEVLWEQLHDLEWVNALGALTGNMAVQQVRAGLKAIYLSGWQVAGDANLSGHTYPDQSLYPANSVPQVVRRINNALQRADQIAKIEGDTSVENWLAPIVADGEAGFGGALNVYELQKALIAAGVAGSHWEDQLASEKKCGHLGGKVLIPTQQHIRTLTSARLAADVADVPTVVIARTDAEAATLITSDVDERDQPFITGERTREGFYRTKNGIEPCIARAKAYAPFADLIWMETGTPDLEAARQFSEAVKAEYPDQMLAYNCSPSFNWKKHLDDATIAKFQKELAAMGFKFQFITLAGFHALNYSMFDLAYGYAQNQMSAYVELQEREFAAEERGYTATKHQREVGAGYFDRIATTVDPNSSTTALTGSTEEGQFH
Procedure, shortened: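 Recombinant ICL1 from E. coli BL21(DE3), purified by His-trap and gel filtration. Reactions in 50 mM Tris-D11 pH 7.5, 90% H2O/10% D2O at 300 K. 1H spectra with excitation-sculpting water suppression every ~1.3 min track the isocitrate decrease and the succinate singlet at 2.3 ppm. Initial rates from 15–20 min; inhibitors at varied concentrations; triplicates; IC50 by 3-parameter sigmoid fit.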

[2] = system: ICL1; conditions: DL-isocitrate as substrate, LDH assay; cited from earlier work
[3] = molecular target: T1, M. tuberculosis ICL1; test: 1H NMR ICL1 enzyme kinetics; assay type: biochemical; conditions: methylisocitrate as substrate, 190 nM ICL1, 5 mM MgCl2

SMILES	single concentration inhibition of ICL1 [1]	IC50 [1] [µM]	other results
COC(=O)C=CC(=O)c1ccc(OC)cc1 [Methyl-4-(4-methoxyphenyl)-4-oxobut-2-enoate, reference compound]	weakest of the four tested		
O=C(O)CC(C(=O)O)C(O)C(=O)O (racemic) [DL-isocitrate, DL-Isocitrate]			Km [2]: 190 µM; kcat [2]: 5.24 s^–1
CCOC(=O)c1cc2cc(CC(=O)c3ccc(O)cc3O)ccc2o1 [Compound 38]	significantly inhibited ICL1	> 100	
O=C(O)CC[N+](=O)[O-] [3-Nitropropionate, reference compound]	most potent inhibitor		
CCOC(=O)c1ccc(CC(=O)c2oc3cc(O)ccc3c2C)o1 [Compound 29]	significantly inhibited ICL1	> 100	
C[C@](CC(=O)O)(C(=O)O)[C@H](O)C(=O)O [methylisocitrate]			substrate concentration above which substrate inhibition was observed [3]: exceeded 1 mM
